{"source": "ChEMBL document CHEMBL1133118", "about": "(J Med Chem, 2000)", "key": {"[1]": {"biological_target": "T1, Adenosine receptor A2b (Homo sapiens, UniProt P29275)", "T1 sequence (P29275 whole entry)": "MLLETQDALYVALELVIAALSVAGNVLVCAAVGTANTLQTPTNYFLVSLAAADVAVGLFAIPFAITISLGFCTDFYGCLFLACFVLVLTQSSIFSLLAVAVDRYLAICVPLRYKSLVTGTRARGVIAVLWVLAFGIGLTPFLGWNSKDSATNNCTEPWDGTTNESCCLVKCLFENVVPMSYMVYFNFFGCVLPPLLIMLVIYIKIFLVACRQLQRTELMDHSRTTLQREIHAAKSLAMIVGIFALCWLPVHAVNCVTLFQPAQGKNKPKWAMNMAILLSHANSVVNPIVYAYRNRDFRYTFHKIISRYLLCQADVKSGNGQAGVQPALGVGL", "test": "Displacement of [3H]DPCPX from Adenosine A2b receptor expressed in HEK-293 cells; range 38-63"}, "[2]": {"biological_target": "T2, Adenosine receptor A2a (Homo sapiens, UniProt P29274)", "T2 sequence (P29274 whole entry)": "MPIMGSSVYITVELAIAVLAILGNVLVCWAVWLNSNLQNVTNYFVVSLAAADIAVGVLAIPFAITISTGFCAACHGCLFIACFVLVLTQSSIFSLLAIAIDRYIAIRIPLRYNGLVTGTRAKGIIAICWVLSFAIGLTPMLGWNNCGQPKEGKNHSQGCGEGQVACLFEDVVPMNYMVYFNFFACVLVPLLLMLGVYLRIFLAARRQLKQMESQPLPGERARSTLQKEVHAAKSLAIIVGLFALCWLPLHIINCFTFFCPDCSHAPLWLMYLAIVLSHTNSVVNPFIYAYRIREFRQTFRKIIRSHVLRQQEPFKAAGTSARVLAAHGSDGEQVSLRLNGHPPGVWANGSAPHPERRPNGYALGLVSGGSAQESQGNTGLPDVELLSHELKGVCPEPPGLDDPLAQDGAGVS", "test": "biochemical"}, "[3]": {"biological_target": "T3, Adenosine receptor A3 (Homo sapiens, UniProt P0DMS8)", "T3 sequence (P0DMS8 whole entry)": "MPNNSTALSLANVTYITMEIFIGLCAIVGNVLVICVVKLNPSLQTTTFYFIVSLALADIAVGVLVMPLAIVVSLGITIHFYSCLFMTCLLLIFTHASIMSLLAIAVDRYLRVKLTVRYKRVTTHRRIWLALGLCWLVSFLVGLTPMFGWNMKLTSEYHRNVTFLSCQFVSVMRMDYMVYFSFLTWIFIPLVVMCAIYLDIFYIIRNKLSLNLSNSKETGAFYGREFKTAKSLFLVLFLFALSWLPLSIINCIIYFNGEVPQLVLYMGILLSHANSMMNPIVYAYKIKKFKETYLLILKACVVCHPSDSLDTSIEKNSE", "test": "Displacement of [3H]MRE3008-F20 from human adenosine A3 receptor expressed in CHO cells; range 378-488", "type": "cell-based"}, "[4]": {"biological_target": "Adenosine receptors; A2b & A3 (Homo sapiens) (UniProt P29275+P0DMS8)", "test": "Ratio of binding affinity of human A2B receptor to that of human A3 receptor", "type": "protein assay", "outline": "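Ki ratio, n=3-6, 6–8 concentrations. A2B in HEK-293 membranes (20 μg): 40 nM [3H]DPCPX, 50 mM Tris HCl, 10 mM MgCl2, 1 mM EDTA, 0.1 mM benzamidine pH 7.4, 2 IU/mL adenosine deaminase, 60 min at 25 °C, nonspecific with 100 μM NECA. A3 in CHO membranes (50 μg): 1 nM [3H]MRE3008-F20, 120 min at 4 °C.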"}, "[5]": {"biological_target": "T4, Adenosine receptor A3 (Homo sapiens) (UniProt P0DMS8)", "T4 sequence (whole entry)": "T3 sequence (P0DMS8 whole entry)", "test": "Percentage of blockade by 1 uM of the inhibition by 100 nM IB-MECA-inhibited cAMP accumulation in CHO cells expressing human adenosine A3 receptor.", "type": "functional, cell-based", "outline": "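CHO cells stably expressing human A3 receptor; membranes in 50 mM Tris HCl, 10 mM MgCl2, 1 mM EDTA pH 7.4 with 5 μM GTP, 0.5 mM […] and 2.0 IU/mL adenosine deaminase. Preincubated 10 min at 37 °C, then IB-MECA (100 nM) and/or antagonist with 1 mM ATP and 10 μM forskolin for 10 min. Boiled 2 min. cAMP read by [3H]cAMP competition with adrenal binding protein.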"}, "[6]": {"biological_target": "Adenosine receptors; A1 & A3 (Homo sapiens) (UniProt P30542+P0DMS8)", "test": "Ratio of binding affinity of human A1 receptor to that of human A3 receptor", "type": "protein assay", "outline": "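Ki ratio from displacement in CHO membranes, 6–8 concentrations, n=3-6, filtration counting. A1: 1 nM [3H]DPCPX, 50 μg protein, 120 min at 25 °C, nonspecific with 10 μM CHA. A3: 1 nM [3H]MRE3008-F20, 50 μg protein, Tris/10 mM MgCl2 pH 7.4, 120 min at 4 °C, nonspecific with 1 μM MRE3008-F20.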"}, "[7]": {"biological_target": "T1, Adenosine receptor A2b", "test": "Displacement of [3H]-DPCPX from Adenosine A2b receptor expressed in […]; range 719-895", "type": "cell-based"}, "[8]": {"biological_target": "T3, Adenosine receptor A3", "test": "Displacement of [3H]MRE3008-F20 from human adenosine A3 receptor expressed in CHO cells; range 33-48", "type": "cell-based"}, "[9]": {"biological_target": "T2, Adenosine receptor A2a", "test": "Displacement of [3H]-SCH- 58261 from human adenosine A2A receptor expressed in CHO cells; range 880-1160", "type": "cell-based", "outline": "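Membranes from CHO cells stably expressing human A2A receptor, grown in DMEM/F12 without nucleosides, resuspended in 50 mM Tris HCl, 10 mM MgCl2, pH 7.4; 50 μg protein/assay. Competition with [3H]SCH 58261 at 6–8 or more compound concentrations, 60 min at 25 °C; nonspecific binding with 50 μM NECA. Filtration on GF/B filters, scintillation counting; n=3-6.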"}, "[10]": {"biological_target": "T2, Adenosine receptor A2a", "test": "Displacement of [3H]-SCH- 58261 from human adenosine A2A receptor expressed in CHO cells; range 2.40-3.55", "type": "cell-based"}, "[11]": {"biological_target": "T1, Adenosine receptor A2b", "test": "Displacement of [3H]DPCPX from Adenosine A2b receptor expressed in HEK-293 cells; range 81-101"}, "[12]": {"biological_target": "T5, Adenosine receptor A1 (Homo sapiens, UniProt P30542)", "T5 sequence (P30542 whole entry)": "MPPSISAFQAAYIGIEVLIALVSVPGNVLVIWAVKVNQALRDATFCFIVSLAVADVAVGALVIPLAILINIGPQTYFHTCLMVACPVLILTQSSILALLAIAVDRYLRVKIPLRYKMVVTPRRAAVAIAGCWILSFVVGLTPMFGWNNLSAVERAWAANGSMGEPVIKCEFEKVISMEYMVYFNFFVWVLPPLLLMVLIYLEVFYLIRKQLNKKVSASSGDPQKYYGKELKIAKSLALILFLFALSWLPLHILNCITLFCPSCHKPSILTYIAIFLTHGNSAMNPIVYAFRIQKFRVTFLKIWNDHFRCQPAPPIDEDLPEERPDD", "test": "Displacement of [3H]DPCPX from human adenosine A1 receptor expressed in CHO cells; range 81-127", "type": "cell-based"}, "[13]": {"biological_target": "T3, Adenosine receptor A3", "test": "biochemical"}, "[14]": {"biological_target": "T1, Adenosine receptor A2b", "test": "Displacement of [3H]-DPCPX from Adenosine A2b receptor expressed in CHO cells; range 50-63", "type": "cell-based", "conditions": "in the assay text read “HEK-293 cells” for “CHO cells”", "outline": "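Human recombinant A2B receptor was expressed in HEK-293 cell membranes (20 μg protein). Incubated with 40 nM [3H]DPCPX in 50 mM Tris HCl, 10 mM MgCl2, 1 mM EDTA, 0.1 mM benzamidine, pH 7.4, with 2 IU/mL adenosine deaminase, at least 6–8 test concentrations, 60 min, 25 °C. Nonspecific binding was taken with 100 μM NECA; n=3-6.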"}, "[15]": {"biological_target": "T3, Adenosine receptor A3", "test": "Inhibition of cAMP accumulation in CHO cells expressing human adenosine A3 receptor; range 4.0-7.5", "type": "functional, cell-based"}, "[16]": {"biological_target": "T4, Adenosine receptor A3 (Homo sapiens)", "conditions": "CHO, 1 uM"}, "[17]": {"biological_target": "T3, Adenosine receptor A3", "test": "Displacement of [3H]MRE3008-F20 from human adenosine A3 receptor expressed in CHO cells; range 0.85-0.98", "type": "cell-based"}, "[18]": {"biological_target": "T3, Adenosine receptor A3", "test": "Inhibition of cAMP accumulation in CHO cells expressing human adenosine A3 receptor", "type": "functional, cell-based"}, "[19]": {"biological_target": "T3, Adenosine receptor A3", "test": "biochemical", "remark": "listed apart in the source"}, "[20]": {"biological_target": "T2, Adenosine receptor A2a", "test": "Displacement of [3H]-SCH- 58261 from human adenosine A2A receptor expressed in CHO cells; range 730-1100", "type": "cell-based"}, "[21]": {"biological_target": "T1, Adenosine receptor A2b", "test": "Displacement of [3H]DPCPX from Adenosine A2b receptor expressed in HEK-293 cells; range 3828-4817"}, "[22]": {"biological_target": "T5, Adenosine receptor A1", "test": "Displacement of [3H]DPCPX from human adenosine A1 receptor expressed in CHO cells; range 267-453", "type": "cell-based"}, "[23]": {"biological_target": "T3, Adenosine receptor A3", "test": "Displacement of [3H]MRE3008-F20 from human adenosine A3 receptor expressed in CHO cells; range 3228-3614", "type": "cell-based"}}}
{"compound": "Nc1nc2nn(CCCc3ccccc3)cc2c2nc(-c3ccco3)nn12", "values": [{"measurement": "Ki", "setting": "[1]", "result": 49, "unit": "nM"}, {"measurement": "Ki", "setting": "[2]", "result": 0.16, "unit": "nM"}, {"measurement": "Ki", "setting": "[3]", "result": 430, "unit": "nM"}, {"measurement": "Ratio", "setting": "[4]", "result": 0.011}, {"measurement": "inhibition", "setting": "[5]", "result": 18, "unit": "%"}, {"measurement": "Ratio", "setting": "[6]", "result": 0.007}]}
{"compound": "COc1ccc(NC(=O)Nc2nc3nn(CCCc4ccccc4)cc3c3nc(-c4ccco4)nn23)cc1", "values": [{"measurement": "Ki", "setting": "[7]", "result": 802, "unit": "nM"}, {"measurement": "Ki", "setting": "[8]", "result": 40, "unit": "nM"}, {"measurement": "Ratio", "setting": "[4]", "result": 20}, {"measurement": "Ki", "setting": "[9]", "result": 1010, "unit": "nM"}, {"measurement": "inhibition", "setting": "[5]", "result": 49, "unit": "%"}, {"measurement": "Ratio", "setting": "[6]", "result": 6.27}]}
{"compound": "Cn1cc2c(nc(N)n3nc(-c4ccco4)nc23)n1", "values": [{"measurement": "Ki", "setting": "[10]", "result": 2.8, "unit": "nM"}, {"measurement": "Ki", "setting": "[11]", "result": 90, "unit": "nM"}, {"measurement": "Ki", "setting": "[12]", "result": 101, "unit": "nM"}, {"measurement": "Ki", "setting": "[13]", "result": 300, "unit": "nM"}, {"measurement": "Ratio", "setting": "[4]", "result": 0.3}, {"measurement": "inhibition", "setting": "[5]", "result": 26, "unit": "%"}, {"measurement": "Ratio", "setting": "[6]", "result": 0.33}]}
{"compound": "CCCn1cc2c(nc(NC(=O)Nc3cccc(Cl)c3)n3nc(-c4ccco4)nc23)n1", "values": [{"measurement": "Ki", "setting": "[14]", "result": 57, "unit": "nM"}, {"measurement": "IC50", "setting": "[15]", "result": 5.5, "unit": "nM"}, {"measurement": "inhibition", "setting": "[16]", "result": 80, "unit": "%"}, {"measurement": "Ki", "setting": "[17]", "result": 0.9, "unit": "nM"}, {"measurement": "Ratio", "setting": "[4]", "result": 62.6}, {"measurement": "Ratio", "setting": "[6]", "result": 33}]}
{"compound": "Nc1nc2ccc(Cl)cc2c2nc(-c3ccco3)nn12", "note": "[CGS-15943]", "values": [{"measurement": "IC50", "setting": "[18]", "result": 406, "unit": "nM"}, {"measurement": "inhibition", "setting": "[5]", "result": 30, "unit": "%"}, {"measurement": "Ki", "setting": "[19]", "result": 85, "unit": "nM"}]}
{"compound": "Nc1nc2nn(CCc3cccc4ccccc34)cc2c2nc(-c3ccco3)nn12", "values": [{"measurement": "Ki", "setting": "[20]", "result": 896, "unit": "nM"}, {"measurement": "Ki", "setting": "[21]", "result": 4290, "unit": "nM"}, {"measurement": "Ratio", "setting": "[4]", "result": 1.26}, {"measurement": "Ki", "setting": "[22]", "result": 348, "unit": "nM"}, {"measurement": "inhibition", "setting": "[5]", "result": 4, "unit": "%"}, {"measurement": "Ratio", "setting": "[6]", "result": 0.1}, {"measurement": "Ki", "setting": "[23]", "result": 3420, "unit": "nM"}]}
